pIC50, pKi: −log10 of the molar value.
Columns and labels:
[1] = biological target: T1, 3-oxo-5-alpha-steroid 4-dehydrogenase 2 (Homo sapiens, UniProt P31213); assay: In vitro inhibitory activity against human type 2 5-alpha reductase
T1 sequence (P31213 whole entry): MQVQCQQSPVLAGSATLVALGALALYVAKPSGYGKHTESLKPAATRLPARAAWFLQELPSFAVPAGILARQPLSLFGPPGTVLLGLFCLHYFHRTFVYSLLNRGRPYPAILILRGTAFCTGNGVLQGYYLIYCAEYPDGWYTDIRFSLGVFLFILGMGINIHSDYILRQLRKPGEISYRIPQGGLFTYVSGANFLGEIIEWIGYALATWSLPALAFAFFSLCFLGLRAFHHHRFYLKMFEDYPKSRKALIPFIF

[2] = Half-life after intravenous administration of 5 mg/kg/day dose in male beagles; type: ADME, organism-based, Canis lupus familiaris; set-up: route intravenous; conditions: beagle, dog, in vivo
Method in brief: (§1)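 Male beagles received iv doses of 5 or 10 mg/kg from 5 mg/mL solutions in aqueous 40% (w/v) Molecusol, and some also received oral doses. Heparinized blood was sampled from 0 min to 24 h and assayed by HPLC (UV 304 nm, or thermospray MS). AUC∞ was calculated by the trapezoidal rule.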

Rattus norvegicus [3] = assay: In vivo inhibition of T stimulated prostate growth in rats was reported after oral administration at a dose 10 mg/kg/day
[4] = Bioavailability in dog (male Beagle) i.v. administration; type: ADME, organism-based, Canis lupus familiaris; conditions: in vivo, po, in the assay text read “oral administration” for “[…]”; method in brief: as §1
[5] = In vitro inhibitory activity against human adrenal 3-beta hydroxy-delta 5-teroid isomerase
Method in brief: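 Microsomes were prepared from human adrenal tissue by homogenization and differential centrifugation. Inhibitor in 50% DMSO was preincubated 10 min at 37 °C in 100 mM potassium phosphate pH 7.5 with 1 mM NAD+. The reaction was started with 100 nM [3H]DHEA and quenched in ethanol after 15 min. DHEA-to-androstenedione conversion was measured by radio-HPLC.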

[6] = biological target: T2, 3-oxo-5-alpha-steroid 4-dehydrogenase 1 (Homo sapiens, UniProt P18405); assay: In vitro inhibitory activity against human type 1 5-alpha reductase
T2 sequence (P18405 whole entry): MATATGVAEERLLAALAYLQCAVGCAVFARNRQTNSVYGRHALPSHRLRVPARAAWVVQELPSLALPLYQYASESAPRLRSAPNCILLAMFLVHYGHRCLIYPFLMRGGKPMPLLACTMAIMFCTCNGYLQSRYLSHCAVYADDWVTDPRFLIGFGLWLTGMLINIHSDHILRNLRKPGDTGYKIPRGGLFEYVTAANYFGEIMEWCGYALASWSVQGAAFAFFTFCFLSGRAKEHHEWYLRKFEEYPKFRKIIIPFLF
Method in brief: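 Used microsomes from baculovirus-infected SF-9 cells expressing recombinant human type 1 5AR, at final enzyme 0.05–5 nM. Buffer at pH 7 and 37 °C contained an NADPH-regenerating system. Inhibitor was preincubated 10 min before adding 100 nM [3H]testosterone.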

Rattus norvegicus [7] = assay: In vivo inhibition of T stimulated prostate growth in rats was reported after oral administration at a dose 10 mg/kg/day; type: functional, Prostate gland
Method in brief: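 Rats were castrated, and 7 days later dosed orally once daily for 7 days at 10 mg/kg/day in 1 part cremophor:2 parts saline:0.5% Tween 80 (8 rats/group). Testosterone (40 μg/kg sc in corn oil) was given 4 h after each dose. Ventral prostates were weighed on day 8. Weight reduction was expressed as a percent of the finasteride reduction versus T-treated vehicle controls.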

[8] = Half-life after intravenous administration of 10 mg/kg/day dose in male beagles; type: ADME, organism-based, Canis lupus familiaris; set-up: route intravenous; conditions: beagle, dog, in vivo; method in brief: as §1

Row | SMILES | pIC50 [1] | half-life [2] [h] | Reduction (Rattus norvegicus [3]) [%] | bioavailability [4] [%] | pKi [5] | pKi [6] | Reduction (Rattus norvegicus [7]) [%] | half-life [8] [h]
1 | C[C@]12CCC(=O)C=C1NCC1C2CC[C@@]2(C)C1CC[C@@H]2C(=O)NC(c1ccccc1)c1ccccc1 (stereo not given in full) | > 10.00 | 4.8 | 95 | 79 | 6.82 | – | – | –
2 | CC1=C2NCC3C(CC[C@@]4(C)C3CC[C@@H]4C(=O)NC34CC5CC(CC(C5)C3)C4)[C@@]2(C)CCC1=O (stereo not given in full) | > 10.00 | – | – | – | 8.05 | 8.96 | 24 | –
3 | CN1CC2C(CC[C@@]3(C)C2CC[C@@H]3C(=O)NC(c2ccccc2)c2ccccc2)[C@@]2(C)CCC(=O)C=C12 (stereo not given in full) | 9.70 | – | – | – | 7.96 | 8.19 | 13 | –
4 | C[C@]12CCC(=O)C=C1NCC1C2CC[C@@]2(C)C1CC[C@@H]2C(=O)NC(c1ccc(F)cc1)c1ccc(F)cc1 (stereo not given in full) | – | 5.2 | 90 | – | 6.49 | – | – | –
5 | CN1CC2C(CC[C@@]3(C)C2CC[C@@H]3C(=O)NC23CC4CC(CC(C4)C2)C3)[C@@]2(C)CCC(=O)C=C12 (stereo not given in full) | > 10.00 | – | – | – | 8.57 | 8.07 | 12 | –
6 | CN1CC2C(CC[C@@]3(C)C2CC[C@@H]3C(=O)NC(C)(C)C)[C@@]2(C)CCC(=O)C=C12 (stereo not given in full) | – | – | – | 80 | 8.18 | 7.06 | 54 | 1.4
7 | C[C@]12C=CC(=O)C=C1NCC1C2CC[C@@]2(C)C1CC[C@@H]2C(=O)NC(c1ccccc1)c1ccccc1 (stereo not given in full) | > 10.00 | – | – | – | 6.00 | 7.32 | 0 | –
8 | C[C@]12C=CC(=O)C=C1NCC1C2CC[C@@]2(C)C1CC[C@@H]2C(=O)NC12CC3CC(CC(C3)C1)C2 (stereo not given in full) | > 10.00 | – | – | – | 6.00 | 7.13 | 14 | –
9 | C[C@]12CCC(=O)C=C1NCC1C2CC[C@@]2(C)C1CC[C@@H]2C(=O)NC(c1ccc(Cl)cc1)c1ccc(Cl)cc1 (stereo not given in full) | – | 12 | 74 | – | 6.29 | – | – | –
10 | CCN(CC)C(=O)[C@H]1CCC2C3CN(C)C4=CC(=O)CC[C@]4(C)C3CC[C@@]21C (stereo not given in full) | 8.64 | – | – | – | 8.44 | 6.74 | 52 | –
11 | C[C@]12CCC(=O)C=C1NCC1C2CC[C@@]2(C)C1CC[C@@H]2C(=O)NC12CC3CC(CC(C3)C1)C2 (stereo not given in full) | – | – | – | – | 7.11 | 7.96 | 38 | 1.8
12 | CC1=C2NCC3C(CC[C@@]4(C)C3CC[C@@H]4C(=O)NC(c3ccccc3)c3ccccc3)[C@@]2(C)CCC1=O (stereo not given in full) | > 10.00 | – | – | – | 7.74 | 8.44 | 38 | –
13 | CC1=C2NCC3C(CC[C@@]4(C)C3CC[C@@H]4C(=O)NC(C)(C)C)[C@@]2(C)CCC1=O (stereo not given in full) | 8.85 | – | – | – | 8.04 | 7.92 | 0 | –
14 | CC(C)CC(=O)[C@H]1CCC2C3CN(C)C4=CC(=O)CC[C@]4(C)C3CC[C@@]21C (stereo not given in full) | – | 2.2 | 5 | – | 8.96 | 8.51 | – | –
15 | CC(C)(C)NC(=O)[C@H]1CC[C@H]2[C@@H]3CC[C@H]4NC(=O)C=C[C@]4(C)[C@H]3CC[C@]12C [FINASTERIDE] | – | – | – | 69 | 4.96 | – | 100 | 4.2

From ChEMBL document CHEMBL1127590 (J Med Chem, 1994)
